Results of several laboratories.
Compare with care: the assays were run in different laboratories.
Target: 3',5'-cyclic-AMP phosphodiesterase 4B (PDE4B, Homo sapiens, UniProt Q07343)
Observed: enzyme activity
Mode: inhibitor

| Compound | technique | endpoint | result |
| --- | --- | --- | --- |
| COc1ccc(C2=NN(C3CCCCCC3)C(=O)C3CC=CCC23)cc1-c1ccc(C(=O)N2CCC[C@@H]2C(N)=O)cc1 (mixture of isomers) | – | Ki | 6.31 µM |
| COc1ccc([C@@H]2CN(C(=O)[C@@H](O)CO)C[C@@]2(C)[C@@H](C)O)cc1OC1CN(c2ccc(C)cn2)C1 | – | IC50 | 9e-05 µM |
| CCn1c(-c2nc3ccc(C(=O)N4CCCC(N)C4)cc3n2C)cc2ccccc21 (centres unmarked) | – | IC50 | 25.1 µM |
| CC(C)CC(=O)c1ccc(OC(F)F)c(O[C@@H]2CCOC2)c1 | radiometric | IC50 | 0.089 µM |
| COc1ccc(C2=NN(C3CCCCCC3)C(=O)C3CC=CCC23)cc1-c1ccc(C(=O)N2CC[C@@H](O)C2)cc1 (mixture of isomers) | – | Ki | 2 µM |
| CN1C(=O)c2c(nn(Cc3ccc(-c4cccc(F)n4)cc3)c2Nc2ccccc2)N2C1=N[C@@H]1CCC[C@@H]12 | – | IC50 | > 0.1 µM |
| CCn1c(-c2nc3cc(C(=O)N4CCC[C@@H](N)C4)cc(OC)c3n2C)cc2cccnc21 | – | IC50 | 6.31 µM |
| CSc1ccc(/C=C2/C(C)=C(CC(=O)O)c3cc(F)ccc32)cc1 | – | IC50 | > 100 µM |
